In ChEMBL document CHEMBL2016520, “Design, synthesis, molecular docking and biological evaluation of new dithiocarbamates substituted benzimidazole and chalcones as possible chemotherapeutic agents” (Bioorg Med Chem Lett, 2012) one finds IC50 data, which are given here for 13 compounds.

Each structure is given as a SMILES string.

The assay has as its system Cicer arietinum. Kind of assay: Antimitotic activity against chick pea seeds assessed as inhibition of germinating root growth after 7 days. The assay is classed as functional, organism-based. The note with it: 168 h. An outline of the steps: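 Seeds germinated in Petri dishes on filter paper for 7 days, with the paper moistened every 24 h with drug solution. One dish held DMSO as control and one held cisplatin as the standard. Radicle length was measured in cm on day 7, and percent growth inhibition was calculated against the mean of the DMSO-treated control.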

Usually IC50 stands for the concentration that inhibits the measured activity by half.

As for `CCN(CC)C(=S)SC(CC(=O)c1ccccc1)c1ccccc1` (stereo not drawn), the IC50 came to 1840 nM.

Turning to `S=C(SCc1nc2ccccc2[nH]1)N1CCCC1`, the IC50 amounted to 1800 nM.

In the case of `S=C(SCc1nc2ccccc2[nH]1)N1CCOCC1`, the IC50 is 1890 nM.

With `S=C(SCc1nc2ccccc2[nH]1)N1CCCCC1`, the 50% inhibitory concentration (IC50) was found to be 1660 nM.

For `CN(C)C(=S)SCc1nc2ccccc2[nH]1`, the IC50 worked out at 2120 nM.

Turning to `CCN(CC)C(=S)SCc1nc2ccccc2[nH]1`, the half-inhibitory concentration (IC50) was found to be 1860 nM.

`CCCNC(=S)SCc1nc2ccccc2[nH]1`: the IC50 stood at 2290 nM.

As to `CCCCNC(=S)SCc1nc2ccccc2[nH]1`, the IC50 is 2110 nM.

With `O=C(CC(SC(=S)N1CCCC1)c1ccccc1)c1ccccc1` (stereo not drawn), the IC50 was determined as 1670 nM.

Regarding `O=C(CC(SC(=S)N1CCCCC1)c1ccccc1)c1ccccc1` (stereo not drawn), the IC50 came out at 1850 nM.

As for `O=C(CC(SC(=S)N1CCOCC1)c1ccccc1)c1ccccc1` (stereo not drawn), the IC50 was found to be 1650 nM.

With `O=C(CC(SC(=S)Nc1nc2ccccc2s1)c1ccccc1)c1ccccc1` (stereo not drawn), the 50% inhibitory concentration (IC50) stood at 1520 nM.

On to `CN(C)C(=S)SC(CC(=O)c1ccccc1)c1ccccc1` (stereo not drawn), for which the concentration for half-maximal inhibition (IC50) was 2430 nM.
